Screening results as filed in PubChem.
This is a sample that favours compounds with a hit; in the whole collection about 1.9% have one here.
NS3 helicase inh: blocks Hepatitis C virus NS3 helicase unwinding; NS3 helicase DNA unwinding, Cy5 molecular beacon fluorescence; inhibition, % at 10.9 µM; hit rate 0.56% among 290,000;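 active = inhibition above the mean of all tested compounds plus 3 SD, set per campaign, cut at about 35% in these data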
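Assay system: hepatitis C virus NS3 helicase domain fragment enzyme. Also added: annealed dual-labelled DNA beacon duplex, ATP-started. Timing: 1 h reaction at 25 °C, ATP-initiated. Technique: Cy5 fluorescence at 0 and 60 min, beacon hairpin quenching. Evaluation: % inhibition of unwinding. Replication: one well per compound.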
ZTA DNA inh: blocks Epstein-Barr virus ZTA, an EBNA-1 counter-screen. P03206. ZTA-DNA binding, fluorescence polarization. inhibition, % at 11 µM. hit rate 0.15% among 320,000. AID 2234; in the data active = inhibition above about 33%
Target sequence (P03206 whole entry, looked up): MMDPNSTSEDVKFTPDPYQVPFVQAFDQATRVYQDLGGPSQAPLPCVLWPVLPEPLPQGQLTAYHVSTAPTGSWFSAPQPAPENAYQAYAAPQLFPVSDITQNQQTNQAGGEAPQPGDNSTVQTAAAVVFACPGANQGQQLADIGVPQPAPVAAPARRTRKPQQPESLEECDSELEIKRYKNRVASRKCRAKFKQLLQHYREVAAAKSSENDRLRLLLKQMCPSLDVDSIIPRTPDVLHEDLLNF
EBNA-1 inh: blocks EBNA-1 binding to DNA; AID 1950; hit rate 0.34% among 300,000; inhibition, % at 14.8 µM; EBNA-1 DNA binding, fluorescence polarization; in the data active = inhibition above about 28%
PP1 inh: PP1-alpha (human) inhibition in PP5 counter-screen | P62136 | purified PP1alpha, OMFP fluorescence | hit rate 0.9% among 320,000 | inhibition, % at 6.7 µM;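 active = inhibition above the mean inhibition of all tested compounds plus 3 SD, computed separately for each screening campaign, cut at about 15% in these data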
Target sequence (P62136 whole entry, looked up): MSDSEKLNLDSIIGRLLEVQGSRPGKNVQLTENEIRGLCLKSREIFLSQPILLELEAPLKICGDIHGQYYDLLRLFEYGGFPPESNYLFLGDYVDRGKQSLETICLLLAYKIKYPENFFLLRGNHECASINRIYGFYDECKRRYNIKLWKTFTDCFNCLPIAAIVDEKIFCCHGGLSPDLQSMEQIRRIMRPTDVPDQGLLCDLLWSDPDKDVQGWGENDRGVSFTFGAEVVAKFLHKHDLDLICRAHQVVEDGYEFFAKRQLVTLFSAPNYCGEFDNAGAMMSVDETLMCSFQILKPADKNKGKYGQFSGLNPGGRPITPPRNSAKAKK
HCV core dimer: blocks dimerization of HCV core protein. TR-FRET GST/Flag-core106 dimerization, 1536-well. inhibition, % at 5 µM. hit rate 0.33% among 300,000;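 active = inhibition above the mean of all tested compounds plus 3 SD, set per screening campaign, cut at about 45% in these data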
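Test system: GST/Flag-tagged HCV core106 proteins; Medium: KF-containing HEPES buffer, pH 7.45, DTT, CHAPS, BSA; Times: compound-protein-antibody incubation 4 h at 22.5 °C; Detection: TR-FRET 671 and 617 nm emission; Benchmarks: wells lacking GST-core106 and wells with excess unlabelled core106.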
NS3 hel confirm: HCV NS3 helicase inhibition, confirmation assay | shares compounds with NS3 helicase inh | NS3 helicase DNA unwinding, Cy5 molecular beacon fluorescence | inhibition, % at 10.9 µM | hit rate 31% among 1,600;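 active = inhibition above the mean of all tested compounds plus 3 SD, cutoff set per campaign, cut at about 36% in these data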
DNA FID counter: counter-screen for HCV NS3 helicase inhibitors: DNA intercalator displacement | shares compounds with NS3 helicase inh | DNA fluorescent intercalator displacement, fluorescence | inhibition, % at 7.9 µM | hit rate 4% among 1,600; in the data active = inhibition above about 37%;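 note: higher means more displacement of ethidium bromide from the DNA hairpin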
FID counter DR: displaces fluorescent intercalator from DNA, HCV helicase counter-screen. shares compounds with NS3 helicase inh. fluorescent intercalator displacement from DNA, fluorescence. IC50, µM. 120 tested, under 10 active. AID 2172; call rule not given here
Large screens that a line does not name were inactive (follow-up assays come after a bar, where shown).

COc1cccc(CNC(=O)C2CCC(CNS(=O)(=O)c3cccc4cccnc34)CC2)c1 (stereo not given)	none
COCCNC(=O)c1cccc(OC2CCN(Cc3ccc(Cl)c(F)c3)CC2)c1	none
CCCc1[nH]n(-c2nc3ccccc3s2)c(=O)c1C=NCCCOC	none
O=C(Cn1c(=O)c2cccn2c2ccccc21)NCCc1ccccc1	none
CN(C)c1ccc(C(=O)N/N=C/c2ccccn2)cc1	none
O=C1ON=C(c2ccccc2)/C1=C/c1ccc(O)c(O)c1	NS3 helicase inh 46 | NS3 hel confirm inactive | DNA FID counter inactive
CC(C)CC(=O)C1=C(O)C(=O)N(Cc2ccccc2)C1c1ccccc1 (stereo not given)	NS3 helicase inh 36 | NS3 hel confirm inactive | DNA FID counter inactive
Cc1c(NC(=O)C(C)OC(=O)c2c3c(nc4ccccc24)CCC3)c(=O)n(-c2ccccc2)n1C (stereo not given)	NS3 helicase inh 39 | NS3 hel confirm inactive | DNA FID counter inactive
O=C(NCCCN1CCCC1=O)c1c(O)nc2ccccn2c1=O	none
Cc1ccc(SC(CC(=O)c2ccc(F)cc2)C(=O)O)cc1 (stereo not given)	NS3 helicase inh 43 | NS3 hel confirm inactive | DNA FID counter inactive
Cc1ccc(S(=O)(=O)NCC(=O)N(CC(=O)NCC2CCCO2)Cc2ccccc2Cl)cc1 (stereo not given)	none
Cc1ccc(S(=O)(=O)/N=C2\C=C(Nc3cccc(C(=O)O)c3)C(=O)c3ccccc32)c(C)c1	none
Cc1c(CC(=O)O)c(=O)oc2cc(OCc3ccc(F)cc3Cl)ccc12	NS3 helicase inh 48 | NS3 hel confirm 51 | DNA FID counter inactive
Oc1c(/C=C/C=C/C=Nc2ccccc2)sc(=S)n1Cc1ccccc1	NS3 helicase inh 44, HCV core dimer 50 | NS3 hel confirm 65 | DNA FID counter inactive | FID counter DR inactive
Cc1c(C(=O)O)sc2nc(/C=C/c3cccc(F)c3)[nH]c(=O)c12	NS3 helicase inh 63 | NS3 hel confirm inactive | DNA FID counter inactive
CCOC(=O)c1ccc(N2C(=O)C3CC=CCC3C2=O)cc1 (stereo not given)	none
COc1ccc(/C=C/C(=O)Oc2ccc(/C=N\NC(=O)c3ccc(F)cc3)cc2)cc1	none
C#CCOCCOCCOCCNc1nc(N2CCN(C(=O)Cn3cc(CCCN=C(N)N)nn3)CC2)nc(N2CCN(C(=O)[C@H]([C@@H](C)CC)n3cc(CCCCN)nn3)CC2)n1	none (no result: NS3 helicase inh)
CCC(C)[C@H](NC(=O)C1(c2ccccc2)CCN(C(=O)OC(C)(C)C)CC1)C(=O)N[C@@H](C(=O)O)c1ccccc1 (stereo not given in full)	NS3 helicase inh 47 | NS3 hel confirm inactive | DNA FID counter inactive
COc1ccc(N(C(=O)c2snc(C(N)=O)c2N)C(CC(C)C)C(=O)NCC2CCCO2)cc1 (stereo not given)	none
COc1cccc(-c2ccc(C#N)c(SCC(=O)NCCc3cccc(Cl)c3)n2)c1	none
Cc1ccc(CNC(=O)C2CCCN(S(=O)(=O)c3cccc4nonc34)C2)cc1 (stereo not given)	none
N#CC1=C(N)S[C@@H](C(=O)c2ccc(F)cc2)[C@@H]1c1cccs1	NS3 helicase inh 39 | NS3 hel confirm inactive | DNA FID counter inactive
CCOc1ccc(S(=O)(=O)N/N=C(\C)C2CCCCC2)cc1	NS3 helicase inh 43 | NS3 hel confirm inactive | DNA FID counter inactive
O=C(c1cnc(Cl)c(Cl)c1)N1CCC(Cc2ccccc2)CC1	NS3 helicase inh 37 | NS3 hel confirm inactive | DNA FID counter inactive
CC1=NN(c2ccc(C)c(C)c2)C(=O)/C1=C\C=C\c1ccc([N+](=O)[O-])o1	NS3 helicase inh 40, HCV core dimer 63 | NS3 hel confirm inactive | DNA FID counter inactive
O=C(Nc1ccc(N2CCN(c3ncccc3C(F)(F)F)CC2)nc1)c1cccs1	none
CCOC(=O)C1CCN(S(=O)(=O)c2cc(C(=O)OC)n(C)c2)CC1	none
O=S(=O)(O)c1nc2ccccc2n1Cc1cccc2ccccc12	NS3 helicase inh 43 | NS3 hel confirm 62 | DNA FID counter inactive
Oc1c(Br)cc(/C=N/n2c(-c3ccccc3)n[nH]c2=S)c(Br)c1O	NS3 helicase inh 39 | NS3 hel confirm 65 | DNA FID counter inactive
COc1ccccc1OCCNC(=O)C1CC(=O)N(Cc2ccc(C)cc2)C1 (stereo not given)	none (no result: NS3 helicase inh)
COc1ccc(-c2csc3nc(C(C)(C)C)oc(=O)c23)cc1OC	none
Cc1ccc(N(CC(=O)NC2CCCCC2)C(=O)CNC(=O)c2ccco2)c(C)c1	none
O=C(Nc1cccc2ccccc12)c1ccc([N+](=O)[O-])cc1	NS3 helicase inh 41 | NS3 hel confirm inactive | DNA FID counter inactive
O=S(=O)(Cc1ccco1)Cc1nc(-c2ccc(Cl)cc2)cs1	NS3 helicase inh 43 | NS3 hel confirm inactive | DNA FID counter inactive
CCOC(=O)c1ccc(-c2c(-c3ccc4c(c3)OCO4)noc2C)cc1F	none
N#C/C(=C\c1ccc(O)c(O)c1)S(=O)(=O)c1ccccc1	NS3 helicase inh 38 | NS3 hel confirm 58 | DNA FID counter inactive | FID counter DR inactive
CCN(CC)S(=O)(=O)c1ccc(NN=c2c(=O)c3ccccc3c2=O)cc1	none
Cc1ccc(C(=O)NCc2ccc3c(c2)OCO3)cc1	none
CCCS(=O)(=O)c1nc(S(=O)(=O)c2ccc(C)cc2)c(N2CCN(CC)CC2)s1	none
CC(C)Nc1nc(Oc2ccc(=O)n(-c3ccccc3)n2)nc(N(C)C)n1	NS3 helicase inh 36 | NS3 hel confirm inactive | DNA FID counter inactive
O=C1CC(=O)N(c2ccccc2)N1c1ccccc1	NS3 helicase inh 38 | NS3 hel confirm inactive | DNA FID counter inactive
CC(C)c1ccc(OCC(=O)N(Cc2ccco2)C2CCS(=O)(=O)C2)cc1 (stereo not given)	NS3 helicase inh 48 | NS3 hel confirm inactive | DNA FID counter inactive
CC1(C)CC(=O)C2=C(C1)N(c1ccc(F)cc1)C(=O)C2(NC(=O)c1ccccc1)C(F)(F)F (stereo not given)	NS3 helicase inh 49 | NS3 hel confirm inactive | DNA FID counter inactive
Cn1cccc1CC(=O)N/N=C/c1cccc([N+](=O)[O-])c1	none
NNc1nc2c(-c3cccc(C(F)(F)F)c3)nnn2c2ccccc12	NS3 helicase inh 43 (no result: ZTA DNA inh, EBNA-1 inh, PP1 inh, HCV core dimer) | NS3 hel confirm inactive | DNA FID counter inactive
O=C(Nc1ccc(Oc2ccc(Cl)cc2)c(Cl)c1)c1cc(I)cc(I)c1O	NS3 helicase inh 47 | NS3 hel confirm 84 | DNA FID counter inactive
COc1ccc2c(c1)OC[C@H]1[C@@H]2N2C(=O)CNC(=O)[C@@]2(C)[C@H]1c1ccccc1	none (no result: NS3 helicase inh, EBNA-1 inh, HCV core dimer)
CC(=O)Nc1cccc(NC(=O)CSc2ccc(-c3ccccn3)nn2)c1	none
